High-throughput results as filed in PubChem.
Shown is part of a subset that was picked to be rich in hits.
Redox H2O2 prof: compounds producing H2O2 with reducing agent – biochemical, NIH compound library profiling, artefact control for MLSCN library redox annotation, primary screen | AID 878 | 200,000 tested, 0.03% active | activation, % at 10 µM | DTT-dependent redox cycling H2O2, phenol red/HRP absorbance; 100% = 100 µM peroxide control, 0% = buffer;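 active = activation of at least 50% relative to the plate's high and low controls in the primary single-dose screen; inactive = activation below 50%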;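 also: compound incubated with DTT at 0.8 mM final as the reducing agent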
Diaph inh CS: counter-screen for diaphorase-based assays: diaphorase inhibitors and chemical oxidizers | diaphorase resazurin-to-resorufin fluorescence, NADH, 16 min; bacterial (C. kluyveri) enzyme, not human | inhibition, % at 20 µM | 190,000 tested, 0.69% active | AID 1217;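 active = primary screen inhibition at 20 µM above a set limit, cut at about 50% in these data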;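 also: plate controls were DMSO with full reaction for no effect and wells lacking NADH for full effect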
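System: Diaphorase enzyme from Clostridium kluyveri | Amount: Enzyme working solution with 0.14 U/mL diaphorase | Benchmarks: No-NADH positive control and DMSO neutral control | Signal: Fluorescence of resorufin formed from resazurin, Ex 544/Em 590 nm | Schedule: 16-min room-temperature incubation before reading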
Diaph act CS: diaphorase activation or chemical reduction counter-screen; activation factor at 20 µM; Diaphorase/resazurin coupled assay, resorufin fluorescence, 16 min; active compounds read high; 1 = vehicle wells, 0 = NADH-free wells; AID 1229; 190,000 tested, 0.005% active;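 active = diaphorase activity raised at least twofold by the compound at 20 µM; inactive = activation factor below 2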
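Material: Purified diaphorase enzyme from Clostridium kluyveri | Buffer or medium: 50 mM HEPES pH 7.4 with 4.542 mM MgCl2, 0.005% Tween 20 | Times: 16 min enzyme reaction, ambient temperature | Signal: Red resorufin fluorescence at 544/590 nm excitation/emission | Measure: Increased resorufin signal from activators or reducing compounds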
PfG6PD inh: PfG6PD (Plasmodium falciparum) enzyme inhibition | PfGluPho enzyme, NADPH resazurin-diaphorase fluorescence | inhibition, % at 20 µM | 350,000 tested, 0.78% active | AID 504690;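 active = inhibition reaching at least a set limit at 20 µM in the primary screen, cut at about 59% in these data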;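 also: 0% = DMSO wells with substrate and 100% = DMSO wells lacking glucose-6-phosphate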
G6PDH CS: L. mesenteroides G6PDH inhibition counter-screen | inhibition, % at 5 µM | Purified L. mesenteroides G6PDH, diaphorase/resazurin coupled fluorescence, 45 min | 200,000 tested, 0.12% active
L major viab: Leishmania major promastigote growth inhibition. Leishmania major promastigotes, resazurin fluorescence viability. inhibition, % at 10 µM. 200,000 tested, 9% active. AID 1063;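 also: promastigotes grown with compound for 44 hours at 28 °C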
Starred values were filed as active, the others as inactive; . = not tested or not shown. Rule as the data show it, unless noted: active = inhibition above about 50%; inactive = the rest.

SMILES | Redox H2O2 prof | Diaph inh CS | Diaph act CS | PfG6PD inh | G6PDH CS | L major viab
O=C(Nc1cccc(NC(=O)c2ccco2)c1)c1ccc2c(c1)OCCO2 | 0 | 19 | 0.8 | -7 | 9 | 51*
CCn1c(SCC(=O)N2CCc3ccccc32)nnc1-c1ccco1 | 0 | 14 | 0.9 | 41 | -3 | -1
c1coc(Cn2nnnc2CN2CCN(C3CCCC3)CC2)c1 | -3 | 6 | 0.9 | 39 | -10 | 74*
CN(C)c1ncc(CN2CCC(C(=O)Nc3ccc(-n4cccn4)cc3)CC2)s1 | . | . | . | 6 | . | .
O=C(CSc1nnc(-c2ccncc2)n1Cc1ccccc1)NC1CCCc2ccccc21 (stereo not given) | 0 | 14 | 0.9 | -11 | 7 | 83*
O=[N+]([O-])c1cc(/C=N/Nc2nc3ccccc3[nH]2)c(O)cc1O | 2 | 13 | 0.9 | 14 | 3 | 99*
Cc1ccc(S(=O)(=O)CCC(=O)OCc2ccc(Cl)cc2)cc1 | 0 | 11 | 0.9 | 0 | -11 | 55*
N=C1SCC(=O)N1c1nc(-c2ccccc2)cs1 | -5 | 9 | 0.9 | -10 | -6 | -8
CN(C)CCOCCOc1ccc(Cl)cc1Br | 0 | 0 | 1 | 3 | 11 | 93*
Cc1cc(=O)oc2cc(OCc3ccc(S(=O)(=O)N4CCOCC4)cc3)ccc12 | -2 | 19 | 0.8 | 4 | -41 | 80*
O=C1CC(C(=O)Nc2ccc(F)cc2)S/C(=N\N=C\c2ccco2)N1 (stereo not given) | 0 | -9 | 1.1 | -18 | -6 | 8
Cc1ccsc1/C=N/NC(=O)CNC(=O)c1ccc(S(=O)(=O)N(C)C)cc1 | -1 | 3 | 1 | -2 | -3 | 52*
CCCCC1C(=O)N(c2ccccc2)N(c2ccccc2)C1=O | 0 | 7 | 0.9 | 20 | 27 | -9
C/C(=N\NC(=O)c1ccc(CN2CCOCC2)cc1)c1ccc([N+](=O)[O-])cc1 | 0 | 0 | 1 | 12 | -4 | 77*
CC1CCCN(CCSc2ccc(Cl)cc2)C1 (stereo not given) | 0 | 15 | 0.9 | -2 | 4 | 72*
COC(=O)C[C@H]1c2cc(F)cc(F)c2S(=O)(=O)N1C1CCN(Cc2ccccc2)CC1 | . | . | . | 11 | . | .
c1ccc2oc(SCc3cn4ccccc4n3)nc2c1 | 0 | -1 | 1 | -9 | 22 | 7
CSc1ccc(-c2nc3cnccn3c2Nc2ccc3c(c2)OCO3)cc1 | 0 | 34 | 0.7 | 32 | 8 | 100*
CC(=O)Nc1ccc(NC(=S)NC(=O)c2ccc([N+](=O)[O-])cc2)cc1 | 0 | 19 | 0.8 | 2 | 8 | 63*
CCN1CCN(CCC(=O)Nc2cc(OC)cc(OC)c2)CC1 | . | . | . | -5 | . | .
CCOC(=O)N1CCN(CCC(=O)Nc2cccc(Cl)c2C)CC1 | . | . | . | -12 | . | .
NC(=O)c1ccc(N=Cc2ccc([N+](=O)[O-])s2)cc1 | 0 | 9 | 0.9 | 72* | 11 | 100*
CCOC(=O)c1c(C(=O)OCC)c(C)n(CCc2ccc(OC)c(OC)c2)c1C | 0 | 13 | 0.9 | 1 | -10 | 2
CCCOc1ccc(Cn2cnc3ccccc32)cc1 | 0 | 12 | 0.9 | -1 | -11 | 88*
Cc1cc(Cl)c(S(=O)(=O)N2CCN(c3cccc(C)c3C)CC2)cc1OCC(N)=O | 2 | 13 | 0.9 | -7 | 3 | 95*
SMILES | Redox H2O2 prof | Diaph inh CS | Diaph act CS | PfG6PD inh | G6PDH CS | L major viab
Cc1ccc(Cl)cc1N1CCN(C(=O)c2ccc(NS(=O)(=O)c3c(C)noc3C)cc2)CC1 | 2 | 36 | 0.6 | -43 | 4 | 96*
Clc1ccc(Nc2nc(-c3ccncc3)cs2)cc1 | 0 | . | . | 7 | . | -1
CCSc1nnc(-c2ccc(Cl)cc2)c2ccccc12 | 3 | 23 | 0.8 | 6 | 7 | 3
CCOC(=O)/C(=C\c1ccc(Cl)cc1)c1nc2sc(C)c(C)c2c(=O)[nH]1 | 0 | 15 | 0.9 | 41 | -28 | 100*
O=C(CCCc1c[nH]c2ccccc12)NCC1COc2ccccc2O1 (stereo not given) | 0 | 9 | 0.9 | 9 | 4 | 55*
Cc1ccc(SC(CC(=O)c2ccc(F)cc2)C(=O)O)cc1 (stereo not given) | . | . | . | -14 | . | .
COc1ccccc1-c1cc2nc(-c3ccccc3)cc(N3CCN(C(=O)c4ccco4)CC3)n2n1 | . | . | . | 25 | . | .
O=C(/C=C/c1ccccc1)NC(NC(=S)Nc1ccc(Cl)cc1)C(Cl)(Cl)Cl (stereo not given) | -4 | 12 | 0.9 | 38 | 0 | 46
Cc1ccc(Nc2c([N+](=O)[O-])ccc3c2=NC2(CCCCC2)N=3)cc1 | -7 | 51* | 0.5 | 28 | 10 | 51*
COc1cccc2sc(Nc3nnc(-c4ccc(F)cc4)o3)nc12 | -1 | 7 | 0.9 | 29 | -71 | 96*
C=CCNC(=O)c1onc(CCl)c1C(=O)OC | -5 | 21 | 0.8 | -9 | 2 | 101*
CC1CCC(C(C)C)C(OC(=O)Cn2c(-c3ccc(Br)cc3)[n+](C)c3ccccc32)C1 (stereo not given) | -2 | 1 | 1 | -24 | -12 | 100*
O=C(COc1ccccc1)N=C1SC2CS(=O)(=O)CC2N1CCc1ccccc1 (stereo not given) | . | . | . | 3 | . | .
CC(C)(C)C1CCc2c(sc3nc(SCC(=O)O)nc(N)c23)C1 (stereo not given) | . | . | . | -7 | . | .
COc1ccc(C(=O)N=S2CCN(C(=O)c3ccc(Cl)cc3)CC2)cc1 | . | . | . | 2 | . | .
COc1ccccc1C(=O)N(C)c1nnc(-c2ccccc2)s1 | . | . | . | 6 | . | .
Cc1ccc(CN2CCN(Cc3cccn3-c3ccc(Cl)cn3)CC2CCO)o1 (stereo not given) | 0 | 4 | 1 | 10 | 8 | -1
Cc1c(C(=O)OCC(=O)NC2CC2)oc2ccc(Br)cc12 | . | . | . | 2 | . | .
COc1ccc(-c2sc(C(=O)c3ccc(Cl)cc3Cl)cc2CC(=O)O)cc1 | . | . | . | -12 | . | .
COc1ccc(C(=O)NCCS(=O)(=O)N(C)C2CCCCC2)cc1 | . | . | . | 0 | . | .
COc1ccc2c(c1)CCc1sc(NC(=O)c3ccco3)nc1-2 | -1 | 55* | 0.5 | 47 | 16 | 12
CCOC(=O)c1sc(Nc2nc3c(OC)cccc3s2)nc1C | 1 | 7 | 0.9 | . | -1 | 73*
CCOc1ccc([C@@H]2CC=C(C(=O)O)CN2S(=O)(=O)c2ccc(C)cc2)cc1 | . | . | . | -8 | . | .
Cc1ccc(C(=O)C(C)OC(=O)Cn2cnc3c2c(=O)n(C)c(=O)n3C)cc1 (stereo not given) | . | . | . | 0 | . | .
CCOC(=O)N1CCN(C(=O)C2CCN(S(=O)(=O)c3cc(Cl)ccc3Cl)CC2)CC1 | -1 | 8 | 0.9 | -10 | -5 | 99*
